According to ChEMBL document CHEMBL1938274, “Discovery of potent and specific CXCR3 antagonists” (Bioorg Med Chem Lett, 2012):

How the values were obtained:
[1] = target: T1, C-X-C chemokine receptor type 3 (Homo sapiens, UniProt P49682); assay: Displacement of [125I]-IP-10 from CXCR3 in presence of 100% human serum
T1 sequence (P49682 whole entry): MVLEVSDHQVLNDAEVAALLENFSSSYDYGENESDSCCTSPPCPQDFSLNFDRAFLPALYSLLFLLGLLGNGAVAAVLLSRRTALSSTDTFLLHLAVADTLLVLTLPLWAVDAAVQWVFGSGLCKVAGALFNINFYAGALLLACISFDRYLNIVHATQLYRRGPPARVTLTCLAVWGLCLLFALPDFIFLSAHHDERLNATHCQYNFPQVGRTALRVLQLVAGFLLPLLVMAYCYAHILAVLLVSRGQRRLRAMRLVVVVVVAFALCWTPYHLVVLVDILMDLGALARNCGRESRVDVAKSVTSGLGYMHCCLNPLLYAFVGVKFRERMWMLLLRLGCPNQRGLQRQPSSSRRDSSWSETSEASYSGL

PBL [2] = assay: Toxicity in human PBL assessed as chromosomal aberrations at 7.81 to 1000 ug/mL in the presence of S9; type: cell-based
Summary of the method: (§1)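 Cultured human peripheral blood lymphocytes exposed at 7.81–1000 μg/mL, with and without S9 metabolic activation; chromosomal aberrations scored.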

[3] = target: T1, C-X-C chemokine receptor type 3; assay: Displacement of [125I]-IP-10 from CXCR3
PBL [4] = assay: Toxicity in human PBL assessed as chromosomal aberrations at 7.81 to 1000 ug/mL; type: cell-based; summary of the method: as §1
Cytochrome P450 3A4 = Cytochrome P450 3A4 (Homo sapiens, UniProt P08684); assay: Time dependent inhibition of CYP3A4; type: ADME
Cytochrome P450 3A4, sequence (P08684 whole entry): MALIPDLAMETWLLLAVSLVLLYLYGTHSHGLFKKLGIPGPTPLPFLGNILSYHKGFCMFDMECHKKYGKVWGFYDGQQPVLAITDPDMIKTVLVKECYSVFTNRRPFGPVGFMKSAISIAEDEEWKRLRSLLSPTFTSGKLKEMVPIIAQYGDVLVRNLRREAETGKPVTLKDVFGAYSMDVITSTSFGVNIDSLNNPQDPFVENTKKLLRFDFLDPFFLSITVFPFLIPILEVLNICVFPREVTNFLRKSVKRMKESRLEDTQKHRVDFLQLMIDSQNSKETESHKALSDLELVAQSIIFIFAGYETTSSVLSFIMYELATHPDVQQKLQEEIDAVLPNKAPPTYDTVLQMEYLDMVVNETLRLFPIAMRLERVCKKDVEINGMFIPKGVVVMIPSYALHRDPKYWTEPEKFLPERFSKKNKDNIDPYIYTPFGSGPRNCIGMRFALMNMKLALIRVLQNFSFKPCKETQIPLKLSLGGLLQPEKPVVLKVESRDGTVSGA

[5] = Clearance in Beagle dog at 0.5 mg/kg, iv; type: ADME, organism-based, Canis lupus familiaris; set-up: dose 0.5 mg/kg, route intravenous; conditions: in vivo
Summary of the method: (§2)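 Single intravenous dose in 10% N,N-dimethylacetamide, 10% ethanol, 30% propylene glycol, 50% water: 1 mg/kg mouse; 0.5 mg/kg rat, beagle dog, cynomolgus monkey. Plasma clearance also given as percent of hepatic blood flow.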

[6] = Clearance in mouse at 1 mg/kg, iv; type: ADME, organism-based; set-up: dose 1 mg/kg, route intravenous; conditions: in vivo; summary of the method: as §2
[7] = Apparent oral bioavailability in cynomolgus monkey at 2 mg/kg; type: ADME, organism-based, Macaca fascicularis; conditions: in vivo, read-out: Fapp
[8] = Apparent oral bioavailability in mouse at 5 mg/kg; type: ADME, organism-based; conditions: in vivo, read-out: Fapp
[9] = Clearance in cynomolgus monkey at 0.5 mg/kg, iv; type: ADME, organism-based, Macaca fascicularis; set-up: dose 0.5 mg/kg, route intravenous; conditions: in vivo; summary of the method: as §2
[10] = Apparent oral bioavailability in Beagle dog at 2 mg/kg; type: ADME, organism-based, Canis lupus familiaris; conditions: in vivo, read-out: Fapp
[11] = Clearance in rat at 0.5 mg/kg, iv; type: ADME, organism-based; set-up: dose 0.5 mg/kg, route intravenous; conditions: in vivo; summary of the method: as §2
[12] = Mean residence time in cynomolgus monkey at 0.5 mg/kg, iv; type: ADME, organism-based, Macaca fascicularis; set-up: dose 0.5 mg/kg, route intravenous; conditions: in vivo; summary of the method: as §2
[13] = Volume of distribution at steady state in mouse at 1 mg/kg, iv; type: ADME, organism-based; set-up: dose 1 mg/kg, route intravenous; conditions: in vivo, read-out: Vdss; summary of the method: as §2
[14] = Mean residence time in Beagle dog at 0.5 mg/kg, iv; type: ADME, organism-based, Canis lupus familiaris; set-up: dose 0.5 mg/kg, route intravenous; conditions: in vivo; summary of the method: as §2
[15] = Apparent oral bioavailability in rat at 2 mg/kg; type: ADME, organism-based; conditions: in vivo, read-out: Fapp
[16] = Volume of distribution at steady state in Beagle dog at 0.5 mg/kg, iv; type: ADME, organism-based, Canis lupus familiaris; set-up: dose 0.5 mg/kg, route intravenous; conditions: in vivo, read-out: Vdss; summary of the method: as §2
[17] = Mean residence time in mouse at 1 mg/kg, iv; type: ADME, organism-based; set-up: dose 1 mg/kg, route intravenous; conditions: in vivo; summary of the method: as §2
[18] = Volume of distribution at steady state in cynomolgus monkey at 0.5 mg/kg, iv; type: ADME, organism-based, Macaca fascicularis; set-up: dose 0.5 mg/kg, route intravenous; conditions: in vivo, read-out: Vdss; summary of the method: as §2
[19] = Volume of distribution at steady state in rat at 0.5 mg/kg, iv; type: ADME, organism-based; set-up: dose 0.5 mg/kg, route intravenous; conditions: in vivo, read-out: Vdss; summary of the method: as §2
[20] = Mean residence time in rat at 0.5 mg/kg, iv; type: ADME, organism-based; set-up: dose 0.5 mg/kg, route intravenous; conditions: in vivo; summary of the method: as §2

| IC50 [1] | IC50 [3] | TDI (Cytochrome P450 3A4) | clearance [5] | clearance [6] | bioavailability [7] | bioavailability [8] | clearance [9] | bioavailability [10] | Structure (SMILES) | Activity (PBL [2]) | Activity (PBL [4]) | also measured |
| --- | --- | --- | --- | --- | --- | --- | --- | --- | --- | --- | --- | --- |
|  |  | Active |  |  |  |  |  |  | CCS(=O)(=O)CCN(C(=O)Cc1ccc(F)c(C(F)(F)F)c1)[C@H](C)c1nc2ncccn2c1-c1ccc(O)cc1 |  |  |  |
|  |  | Not Active |  |  |  |  |  |  | CCOc1ccc(-c2c([C@@H](C)N(CCS(=O)(=O)CC)C(=O)Cc3ccc(F)c(C(F)(F)F)c3)nc3ccccn3c2=O)cc1 |  |  |  |
| 21 nM | 7 nM |  |  |  |  |  |  |  | CCS(=O)(=O)CCN(C(=O)Cc1ccc(C(F)(F)F)c(F)c1)[C@H](C)c1nc2ncccc2c(=O)n1-c1ccc(Cl)cc1 | Non-toxic | Non-toxic |  |

More lines, now with the values behind:

| Structure (SMILES) | IC50 [1] | IC50 [3] | TDI (Cytochrome P450 3A4) | clearance [5] | clearance [6] | bioavailability [7] | bioavailability [8] | clearance [9] | bioavailability [10] | Activity (PBL [2]) | Activity (PBL [4]) | also measured |
| --- | --- | --- | --- | --- | --- | --- | --- | --- | --- | --- | --- | --- |
| C[C@H](c1nc2ccccn2c(=O)c1-c1ccc(C#N)cc1)N(CC1CCS(=O)(=O)CC1)C(=O)Cc1ccc(OC(F)(F)F)cc1 | 22 nM | 6 nM |  |  |  |  |  |  |  | Toxic | Toxic |  |
| C[C@H](c1nc2ncccc2c(=O)n1-c1ccc(C#N)cc1)N(CC1CCS(=O)(=O)CC1)C(=O)Cc1ccc(F)c(C(F)(F)F)c1 | 12 nM | 8 nM |  | 8.33 mL/min/kg | 8.17 mL/min/kg | 1% | 17% | 21.7 mL/min/kg | 1.6% | Non-toxic | Non-toxic |  |
| C[C@H](c1nc2ncccc2c(=O)n1-c1ccc(F)cc1)N(CC1CCS(=O)(=O)CC1)C(=O)Cc1ccc(F)c(C(F)(F)F)c1 | 17 nM | 7 nM |  | 14.8 mL/min/kg | 5.67 mL/min/kg | 51% | 59% | 5.67 mL/min/kg | > 100% | Non-toxic | Non-toxic | clearance [11]: 35 mL/min/kg; MRT [12]: 6.4 h; Vd [13]: 0.73 L/kg; MRT [14]: 1.5 h; bioavailability [15]: > 100%; Vd [16]: 1.3 L/kg; MRT [17]: 2.1 h; Vd [18]: 2.2 L/kg; Vd [19]: 5 L/kg; MRT [20]: 2.4 h |
